# Published values from different studies.
# CDK2 with cyclin A2: Cyclin-dependent kinase 2, with cyclin A2 (CDK2, Homo sapiens, UniProt P24941)
# ST14: Suppressor of tumorigenicity 14 protein (ST14, Homo sapiens, UniProt Q9Y5Y6)
# MAPK10: Mitogen-activated protein kinase 10 (MAPK10, Homo sapiens, UniProt P53779)
Compound,target,effect on,action,technique,tested at,measurement,result
CC(=O)Nc1c(N)nc(SCC(=O)N/N=C/c2ccc([N+](=O)[O-])cc2)[nH]c1=O,CDK2 with cyclin A2,enzyme activity,inhibitor,,1 µM,inhibition,67.2%
C=CC(=O)N1CCC(COCC(=O)N2CCN(c3nc(-c4cnc(N)nc4C(F)F)nc(N4CCOC[C@@H]4C)n3)CC2)CC1,"Angiopoietin-1 receptor (TEK, Homo sapiens, UniProt Q02763)",binding,,competition with immobilised ligand,1 µM,remaining binding,100%
CC(=O)Nc1c(N)nc(SCC(=O)NN)[nH]c1=O,CDK2 with cyclin A2,enzyme activity,inhibitor,,200 pM,inhibition,3.98%
N=C(N)NCCC[C@H](NC(=O)[C@@H](NC(=O)[C@H](Cc1cscn1)NC(=O)CCc1ccccc1)C1CCCCC1)C(=O)c1nc2ccccc2s1,ST14,enzyme activity,inhibitor,,0.1 µM,remaining activity,32%
CNc1ncc2c(/C=C/C(=O)N3CCC(OC)CC3)nn(Cc3cccc(C(F)(F)F)c3)c2n1,MAPK10,enzyme activity,inhibitor,radiometric,1 µM,remaining activity,87%
C=CCCCCCC(C)(NC(=O)[C@H](Cc1cscn1)NC(=O)CCc1ccccc1)C(=O)N[C@@H](CCCNC(=N)N)C(=O)c1nc2ccccc2s1 (stereo partly shown),ST14,enzyme activity,inhibitor,,0.1 µM,remaining activity,89%
Cc1cc([C@@H](C)Nc2ccccc2C(=O)O)c2nc(N3CCC(F)(F)CC3)c(C#N)c(=O)n2c1,MAPK10,binding,,competition with immobilised ligand,10 µM,remaining binding,100%
N=C(N)NCCC[C@H](NC(=O)[C@@H](CC1CCCCC1)NC(=O)[C@H](Cc1cscn1)NC(=O)CCc1ccccc1)C(=O)c1nc2ccccc2s1,ST14,enzyme activity,inhibitor,,0.1 µM,remaining activity,95%
CNC(=O)c1cc(Oc2ccc(NC(=O)Nc3ccc(Cl)c(C(F)(F)F)c3)cc2)ccn1,CDK2 with cyclin A2,enzyme activity,inhibitor,,5 nM,inhibition,27.6%
COc1cc(-c2cncc3c2CN(C)Cc2cc(N4CCNCC4)ccc2-3)cc(OC)c1OC,"Dual specificity protein kinase CLK3 (CLK3, Homo sapiens, UniProt P49761)",enzyme activity,inhibitor,,1 µM,remaining activity,103%
